≈ marks a conversion by molar mass, not a printed value.
Tests used:
Klebsiella pneumoniae [1] = experiment: Antibacterial activity against extended spectrum beta-lactamase KPC-2 producing multidrug resistant Klebsiella pneumoniae clinical isolates after 18 hrs by broth microdilution method; assay type: functional
Escherichia coli [2] = experiment: Antibacterial activity against extended spectrum beta-lactamases producing Escherichia coli clinical isolates after 18 hrs by broth microdilution method; assay type: functional
Plasma = experiment: Fraction unbound in human plasma at 10 uM after 4 hrs by LC-MS/MS based rapid equilibrium dialysis method; assay type: ADME, cell-free
Summary of the method: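 Human plasma spiked at 10 μM was dialysed against buffer in a rapid equilibrium dialysis device for 4 h at 37 °C under 5% CO2 (n = 4). Both sides were quantified by LC–MS/MS. Fraction unbound was taken as the buffer concentration divided by the total plasma-side concentration.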

Acinetobacter baumannii = experiment: Antibacterial activity against extended spectrum beta-lactamase OXA-23 producing multidrug resistant Acinetobacter baumannii clinical isolates after 18 hrs by broth microdilution method; assay type: functional
Pseudomonas aeruginosa = experiment: Antibacterial activity against extended spectrum beta-lactamase IMP-4 producing multidrug resistant Pseudomonas aeruginosa clinical isolates after 18 hrs by broth microdilution method; assay type: functional
[3] = Drug degradation in human plasma at 10 uM after 4 hrs by LC-MS/MS analysis; assay type: ADME, cell-free; details: read-out: Drug degradation
Summary of the method: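 Human plasma containing compound (10 μM, n = 4) was incubated for 4 h at 37 °C under 5% CO2. Concentrations at T0 and at 4 h were measured by LC–MS/MS, and degradation was expressed as a percentage relative to the T0 average.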

Escherichia coli [4] = experiment: Antibacterial activity against Escherichia coli isolate 210737 after 18 hrs by broth microdilution method; assay type: functional; details: isolate 210737, 18 h
Summary of the method: (§1)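 CLSI broth microdilution in Mueller-Hinton broth with 16 mg/L 2,2'-bipyridyl added. Compounds were dissolved in DMSO, or in water for meropenem and ceftizoxime sodium, then serially diluted in growth medium.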

Klebsiella pneumoniae [5] = experiment: Antibacterial activity against Klebsiella pneumoniae isolate 212232 after 18 hrs by broth microdilution method; assay type: functional; details: isolate 212232, 18 h; summary of the method: as §1
in vivo = details: Sprague-Dawley, rat, iv, 1 mg/kg
[6] = Volume of distribution in steady state in Sprague-Dawley rat at 1 mg/kg, iv measured up to 180 mins by LC-MS/MS analysis; assay type: ADME, organism-based; details: in vivo, read-out: Vdss
Summary of the method: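 Male Sprague-Dawley rats (200–220 g, n = 3 per group) received 1.0 mg/kg iv in water. Blood was taken from the retrobulbar vein at 2, 5, 15, 30, 45, 60, 90 and 180 min. Plasma was quantified by LC–MS/MS, and parameters were derived by noncompartmental analysis of mean plasma concentrations.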

[7] = Klebsiella pneumoniae, 18 h, read-out: MIC

SMILES | MIC (Klebsiella pneumoniae [1]; [7]) | MIC (Escherichia coli [2]) | Fu (Plasma) | MIC (Acinetobacter baumannii) | MIC (Pseudomonas aeruginosa) | metabolised at 4 h, 10 µM [3] | MIC (Klebsiella pneumoniae [1]) | MIC (Escherichia coli [4]) | MIC (Klebsiella pneumoniae [5]) | AUC(0-t) at 3 h (in vivo) | Vd [6]
CC(C)[C@H](O/N=C(\C(=O)N[C@@H]1C(=O)N(OS(=O)(=O)O)C1(C)C)c1nc(N)sc1Cl)c1cc(=O)c(O)cn1O | 0.25 to 0.5 µg/mL (≈ 0.42 to 0.84 µM) | 0.06 to 1 µg/mL (≈ 0.101 to 1.68 µM) | 23% | 0.5 to 1 µg/mL (≈ 0.84 to 1.68 µM) | 0.06 to 1 µg/mL (≈ 0.101 to 1.68 µM) | 33% | – | – | – | – | –
CSC[C@@H](O/N=C(\C(=O)N[C@@H]1C(=O)N(OS(=O)(=O)O)C1(C)C)c1csc(N)n1)c1cc(=O)c(O)cn1O | 0.125 to 0.5 µg/mL (≈ 0.216 to 0.864 µM) | – | – | 0.5 to 2 µg/mL (≈ 0.864 to 3.46 µM) | 1 to 8 µg/mL (≈ 1.73 to 13.8 µM) | – | – | – | – | – | –
CSC[C@H](O/N=C(\C(=O)N[C@@H]1C(=O)N(OS(=O)(=O)O)C1(C)C)c1csc(N)n1)c1cc(=O)c(O)cn1O | – | – | 29% | 0.5 to 4 µg/mL (≈ 0.864 to 6.91 µM) | 0.5 to 2 µg/mL (≈ 0.864 to 3.46 µM) | 39% | >0.06 to 64 µg/mL | – | – | – | –
CC1(C)[C@H](NC(=O)/C(=N\OC(CO)c2cc(=O)c(O)cn2O)c2csc(N)n2)C(=O)N1OS(=O)(=O)O (some centres undefined) | 0.25 to 64 µg/mL (≈ 0.456 to 117 µM) | 0.06 to 4 µg/mL (≈ 0.109 to 7.29 µM) | 59% | 0.5 to 2 µg/mL (≈ 0.912 to 3.65 µM) | 0.25 to 16 µg/mL (≈ 0.456 to 29.2 µM) | 50% | – | – | – | – | –
CC1(C)[C@H](NC(=O)/C(=N\OC(c2cccs2)c2cc(=O)c(O)cn2O)c2csc(N)n2)C(=O)N1OS(=O)(=O)O (some centres undefined) | 0.06 to 16 µg/mL (≈ 0.0999 to 26.6 µM) | – | – | 0.5 to 2 µg/mL (≈ 0.832 to 3.33 µM) | 0.5 to 2 µg/mL (≈ 0.832 to 3.33 µM) | – | – | – | – | – | –
CC1(C)[C@H](NC(=O)/C(=N\OC(C(=O)O)c2cc(=O)c(O)cn2O)c2csc(N)n2)C(=O)N1OS(=O)(=O)O (some centres undefined) | 0.25 to 1 µg/mL (≈ 0.444 to 1.78 µM) | 0.125 to 4 µg/mL (≈ 0.222 to 7.11 µM) | – | 0.5 µg/mL (≈ 0.889 µM) | 1 to 4 µg/mL (≈ 1.78 to 7.11 µM) | – | – | – | – | – | –
COCC(O/N=C(\C(=O)N[C@@H]1C(=O)N(OS(=O)(=O)O)C1(C)C)c1csc(N)n1)c1cc(=O)c(O)cn1O (some centres undefined) | 0.06 to 2 µg/mL (≈ 0.107 to 3.56 µM) | – | 67% | 0.125 to 1 µg/mL (≈ 0.222 to 1.78 µM) | 1 to 4 µg/mL (≈ 1.78 to 7.11 µM) | 57% | – | – | – | – | –
CC(C)[C@@H](O/N=C(\C(=O)N[C@@H]1C(=O)N(OS(=O)(=O)O)C1(C)C)c1nc(N)sc1Cl)c1cc(=O)c(O)cn1O | 0.5 to 2 µg/mL (≈ 0.84 to 3.36 µM) | 0.125 to 1 µg/mL (≈ 0.21 to 1.68 µM) | – | 0.25 to 64 µg/mL (≈ 0.42 to 108 µM) | 0.5 to 4 µg/mL (≈ 0.84 to 6.72 µM) | – | – | – | – | – | –
CC1(C)[C@H](NC(=O)/C(=N\OC(c2ccccc2)c2cc(=O)c(O)cn2O)c2csc(N)n2)C(=O)N1OS(=O)(=O)O (some centres undefined) | – | – | – | 0.5 to 2 µg/mL (≈ 0.841 to 3.36 µM) | 0.5 to 2 µg/mL (≈ 0.841 to 3.36 µM) | – | – | – | – | – | –
CC1(C)[C@H](NC(=O)/C(=N\OC(c2cc(=O)c(O)cn2O)C2CC2)c2csc(N)n2)C(=O)N1OS(=O)(=O)O (some centres undefined) | – | 0.06 to 4 µg/mL (≈ 0.107 to 7.16 µM) | 39% | 0.5 to 2 µg/mL (≈ 0.895 to 3.58 µM) | 0.25 to 4 µg/mL (≈ 0.448 to 7.16 µM) | 24% | 0.06 to 64 µg/mL | – | – | – | –
CC(=O)N(O)CCO/N=C(\C(=O)N[C@@H]1C(=O)N(OS(=O)(=O)O)C1(C)C)c1csc(N)n1 | 32 to 64 µg/mL (≈ 66.6 to 133 µM) | 4 to 32 µg/mL (≈ 8.32 to 66.6 µM) | – | 16 to 64 µg/mL (≈ 33.3 to 133 µM) | ≥ 64 µg/mL | – | – | – | – | – | –
CC(C)[C@@H](O/N=C(\C(=O)N[C@@H]1C(=O)N(OS(=O)(=O)O)C1(C)C)c1csc(N)n1)c1cc(=O)c(O)cn1O | 0.06 to 0.5 µg/mL (≈ 0.107 to 0.892 µM) | 0.06 to 2 µg/mL (≈ 0.107 to 3.57 µM) | – | 0.25 to 64 µg/mL (≈ 0.446 to 114 µM) | 1 to 4 µg/mL (≈ 1.78 to 7.14 µM) | – | – | – | – | – | –
CC1(C)[C@H](NC(=O)/C(=N\OCc2ccn(O)c(=O)c2)c2csc(N)n2)C(=O)N1OS(=O)(=O)O | 4 to 64 µg/mL (≈ 7.96 to 127 µM) | 0.25 to 4 µg/mL (≈ 0.498 to 7.96 µM) | – | 4 to 64 µg/mL (≈ 7.96 to 127 µM) | 64 µg/mL (≈ 127 µM) | – | – | – | – | – | –
CC(O/N=C(\C(=O)N[C@@H]1C(=O)N(OS(=O)(=O)O)C1(C)C)c1csc(N)n1)c1cc(=O)c(O)cn1O (some centres undefined) | – | 0.06 to 0.25 µg/mL (≈ 0.113 to 0.469 µM) | 41% | 0.5 to 64 µg/mL (≈ 0.939 to 120 µM) | 0.25 to 8 µg/mL (≈ 0.469 to 15 µM) | 24% | 0.03 to 64 µg/mL | – | – | – | –
CC(C)C(O/N=C(\C(=O)N[C@@H]1C(=O)N(OS(=O)(=O)O)C1(C)C)c1csc(N)n1)c1cc(=O)c(O)cn1O (some centres undefined) | – | – | 35% | 0.125 to 1 µg/mL (≈ 0.223 to 1.78 µM) | 0.25 to 1 µg/mL (≈ 0.446 to 1.78 µM) | 29% | – | < 0.03 µg/mL | < 0.03 µg/mL | 1730 ng·h/mL | 0.3 L/kg
CC(C)[C@@H](O/N=C(\C(=O)N[C@@H]1C(=O)N(OS(=O)(=O)O)C1(C)C)c1nsc(N)n1)c1cc(=O)c(O)cn1O | 0.5 to 2 µg/mL (≈ 0.89 to 3.56 µM) | 0.5 to 8 µg/mL (≈ 0.89 to 14.2 µM) | – | 0.5 to 64 µg/mL (≈ 0.89 to 114 µM) | 1 to 4 µg/mL (≈ 1.78 to 7.12 µM) | – | – | – | – | – | –
